Data: ChEMBL document CHEMBL4732065 (Eur J Med Chem, 2021)

Assays:
Cytochrome P450 1B1 = biological target: T1, Cytochrome P450 1B1 (Homo sapiens, UniProt Q16678); assay: Inhibition of recombinant human CYP1B1 using 7-ethoxyresorufin as substrate after 35 mins in presence of NADP+ by EROD assay
T1 sequence (Q16678 whole entry): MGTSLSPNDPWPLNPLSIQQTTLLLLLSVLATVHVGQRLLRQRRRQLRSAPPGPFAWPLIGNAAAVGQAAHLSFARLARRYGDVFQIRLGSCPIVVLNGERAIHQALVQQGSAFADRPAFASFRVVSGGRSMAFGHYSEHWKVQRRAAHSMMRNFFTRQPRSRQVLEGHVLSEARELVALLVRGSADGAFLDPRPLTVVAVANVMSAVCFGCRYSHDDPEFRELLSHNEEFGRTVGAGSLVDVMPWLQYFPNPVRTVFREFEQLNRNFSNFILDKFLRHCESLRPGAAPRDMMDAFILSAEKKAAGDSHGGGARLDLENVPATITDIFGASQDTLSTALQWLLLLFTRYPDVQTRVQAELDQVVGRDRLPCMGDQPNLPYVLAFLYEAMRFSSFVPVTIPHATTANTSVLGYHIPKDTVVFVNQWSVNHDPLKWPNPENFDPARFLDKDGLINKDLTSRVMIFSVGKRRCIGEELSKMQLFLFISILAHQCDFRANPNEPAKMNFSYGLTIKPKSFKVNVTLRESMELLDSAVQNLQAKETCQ
Summary of the method: (§1)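 Recombinant human CYP1 Supersomes co-expressing P450 reductase; 20 fmol CYP1B1, 10 fmol CYP1A1 or 60 fmol CYP1A2 per well. Incubated at 37 °C (1B1 35 min, 1A1 15 min, 1A2 50 min).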

Cytochrome P450 1A1 = biological target: T2, Cytochrome P450 1A1 (Homo sapiens, UniProt P04798); assay: Inhibition of recombinant human CYP1A1 using 7-ethoxyresorufin as substrate after 15 mins in presence of NADP+ by EROD assay; type: ADME
T2 sequence (P04798 whole entry): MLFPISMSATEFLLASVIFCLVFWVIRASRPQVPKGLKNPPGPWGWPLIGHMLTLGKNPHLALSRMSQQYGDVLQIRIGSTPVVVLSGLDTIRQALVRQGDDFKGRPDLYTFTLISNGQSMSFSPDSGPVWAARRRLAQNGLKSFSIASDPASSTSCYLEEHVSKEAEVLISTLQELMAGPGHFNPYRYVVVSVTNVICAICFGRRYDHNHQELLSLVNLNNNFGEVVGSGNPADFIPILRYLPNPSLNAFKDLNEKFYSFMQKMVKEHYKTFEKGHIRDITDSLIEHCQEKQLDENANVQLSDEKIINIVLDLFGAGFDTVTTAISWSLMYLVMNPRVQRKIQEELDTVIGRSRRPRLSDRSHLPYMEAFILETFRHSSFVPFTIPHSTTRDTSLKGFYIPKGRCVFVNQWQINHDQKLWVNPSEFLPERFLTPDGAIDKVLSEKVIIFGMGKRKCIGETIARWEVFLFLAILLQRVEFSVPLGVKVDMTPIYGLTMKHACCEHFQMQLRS
Summary of the method: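 Recombinant human CYP1 Supersomes co-expressing P450 reductase; 20 fmol CYP1B1, 10 fmol CYP1A1 or 60 fmol CYP1A2 per well. Incubated at 37 °C (1B1 35 min, 1A1 15 min, 1A2 50 min). Stopped with cold methanol; fluorescence read at 544/590 nm; triplicates.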

Cytochrome P450 1A2 = biological target: T3, Cytochrome P450 1A2 (Homo sapiens, UniProt P05177); assay: Inhibition of recombinant human CYP1A2 using 7-ethoxyresorufin as substrate after 50 mins in presence of NADP+ by EROD assay; type: ADME; summary of the method: as §1
T3 sequence (P05177 whole entry): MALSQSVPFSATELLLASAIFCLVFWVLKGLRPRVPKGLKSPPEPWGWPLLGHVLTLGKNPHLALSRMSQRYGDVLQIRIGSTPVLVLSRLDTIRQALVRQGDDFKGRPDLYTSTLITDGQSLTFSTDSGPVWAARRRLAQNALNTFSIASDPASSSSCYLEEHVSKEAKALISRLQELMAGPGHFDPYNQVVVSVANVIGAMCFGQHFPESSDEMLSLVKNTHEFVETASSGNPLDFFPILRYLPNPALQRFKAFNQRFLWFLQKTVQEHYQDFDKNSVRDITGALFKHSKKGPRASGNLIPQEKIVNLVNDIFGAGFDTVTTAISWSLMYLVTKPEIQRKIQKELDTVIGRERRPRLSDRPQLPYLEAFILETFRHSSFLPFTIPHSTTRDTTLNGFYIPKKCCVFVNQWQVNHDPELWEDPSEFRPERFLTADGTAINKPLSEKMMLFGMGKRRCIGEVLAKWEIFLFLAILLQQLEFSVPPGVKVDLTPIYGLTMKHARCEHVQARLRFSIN

Homo sapiens [1] = organism: Homo sapiens; assay: Selectivity index, ratio of IC50 for recombinant human CYP1A1 to IC50 for recombinant human CYP1B1
Homo sapiens [2] = organism: Homo sapiens; assay: Selectivity index, ratio of IC50 for recombinant human CYP1A2 to IC50 for recombinant human CYP1B1

| SMILES | IC50 (Cytochrome P450 1B1) [nM] | IC50 (Cytochrome P450 1A1) [nM] | IC50 (Cytochrome P450 1A2) [nM] | Ratio IC50 (Homo sapiens [1]) | Ratio IC50 (Homo sapiens [2]) |
| --- | --- | --- | --- | --- | --- |
| COc1ccc(OC)c2c1c(OC)cc1c(=O)cc(-c3cccc(O)n3)oc12 | 7.7 | 323 | > 1000 | 41.9 | > 130 |
| COc1ccc(OC)c2c1c(OC)cc1c(=O)cc(-c3cccc(N)n3)oc12 | 6.5 | 56.8 | > 1000 | 8.7 | > 154 |
| COc1ccc(OC)c2c1c(OC)cc1c(=O)cc(-c3ccc(O)nc3)oc12 | 658 | > 1000 | > 1000 | > 1.5 | > 1.5 |
| COc1ccc(OC)c2c1c(OC)cc1c(=O)cc(-c3ccc4[nH]cnc4c3)oc12 | 15.6 | 42.4 | > 1000 | 2.7 | > 64.1 |
| COc1ccc(OC)c2c1c(OC)cc1c(=O)cc(-c3cccc(C)n3)oc12 | 1.2 | 19.9 | 148 | 16.6 | 124 |
| COc1ccc(OC)c2c1c(OC)cc1c(=O)cc(-c3cccs3)oc12 | 4.8 | 4.4 | 40.4 | 0.9 | 8.4 |
| COc1ccc(OC)c2c1c(OC)cc1c(=O)cc(-c3ccnc(O)c3)oc12 | 61.5 | 232 | > 1000 | 3.8 | > 16.3 |
| COc1ccc(OC)c2c1c(OC)cc1c(=O)cc(-c3cccnc3Br)oc12 | 63.9 | 60.7 | 966 | 0.9 | 15.1 |
| COc1ccc(OC)c2c1c(OC)cc1c(=O)cc(-c3cccc(F)n3)oc12 | 0.38 | 2.3 | 668 | 6.1 | 1760 |
| COc1ccc(OC)c2c1c(OC)cc1c(=O)cc(-c3c[nH]c4ccccc34)oc12 | 4.1 | 16.5 | > 1000 | 4 | > 244 |
| COc1ccc(OC)c2c1c(OC)cc1c(=O)cc(-c3cncc(C(=O)O)c3)oc12 | 30.1 | 85.8 | > 1000 | 2.9 | > 33.2 |
| COc1ccc(OC)c2c1c(OC)cc1c(=O)cc(-c3ccncc3)oc12 | 1.2 | 40.4 | 200 | 33.7 | 166 |
| COc1ccc(OC)c2c1c(OC)cc1c(=O)cc(-c3cscn3)oc12 | 2.6 | 3.1 | 29.2 | 1.2 | 11.2 |
| COc1ccc(OC)c2c1c(OC)cc1c(=O)cc(-c3ccc4ccccc4n3)oc12 | 1 | 118 | > 1000 | 118 | > 1000 |
| COc1ccc(OC)c2c1c(OC)cc1c(=O)cc(-c3ccc4[nH]ncc4c3)oc12 | 2 | 1.6 | > 1000 | 0.8 | > 500 |
| COc1ccc(OC)c2c1c(OC)cc1c(=O)cc(-c3ccc4cc[nH]c4c3)oc12 | 0.95 | 142 | > 1000 | 149 | > 1050 |
| COc1ccc(OC)c2c1c(OC)cc1c(=O)cc(-c3ccccn3)oc12 | 0.6 | 5.4 | 108 | 9 | 179 |
| COc1ccc(OC)c2c1c(OC)cc1c(=O)cc(-c3ccc(N4CCN(C)CC4)cc3)oc12 | > 1000 | > 1000 | > 1000 | – | – |
